How the values were obtained:
Presenilin-1 [1] = target: T1, Presenilin-1 (Homo sapiens, UniProt P49768); experiment: Inhibition of gamma-secretase in human SHSY5Y cells expressing human recombinant APP assessed as amyloid beta40 formation by ELISA
How it was run: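 SH-SY5Y cells overexpressing human APP Swedish variant exposed to compound for 48 h; Aβ40 (and Aβ42) in the cell medium quantified by ELISA, either Meso Scale Discovery or AlphaLISA format. Compounds also cross-screened for inhibition of Notch processing.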

Presenilin-1 [2] = target: T1, Presenilin-1; experiment: Inhibition of gamma-secretase in human SHSY5Y cells expressing human recombinant APP assessed as amyloid beta42 formation by ELISA
How it was run: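 SH-SY5Y cells overexpressing human APP Swedish variant were incubated with compound for 48 h. Secreted Aβ42 and Aβ40 were measured by immunoassay (MSD electrochemiluminescence or AlphaLISA).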

IC50 (Presenilin-1 [1]): 40 nM
IC50 (Presenilin-1 [2]): 40 nM
SMILES: CC(C)[C@H](O)C(=O)N[C@@H](C)C(=O)NC1C(=O)N(C)CCc2ccccc21 (stereo partly drawn) [(2S)-2-hydroxy-3-methyl-N-[(1S)-1-{[(1S)-3-methyl-2-oxo-2,3,4,5-tetrahydro-1H-3-benzazepin-1-yl]carbamoyl}ethyl]butanamide]

Reference: BindingDB's records for doi:10.1016/j.bmcl.2009.08.072 (Glaxosmithkline, 2010)
